XI50 (mole fraction), XI50 and IC50 data for 3 molecules are collected here from ChEMBL document CHEMBL4411313, “Substrate-Specific Inhibition Constants for Phospholipase A2 Acting on Unique Phospholipid Substrates in Mixed Micelles and Membranes Using Lipidomics” (J Med Chem, 2019).

Test [1] concerns the target T1, Cytosolic phospholipase A2 (Homo sapiens) (UniProt P47712).
T1 sequence (whole entry): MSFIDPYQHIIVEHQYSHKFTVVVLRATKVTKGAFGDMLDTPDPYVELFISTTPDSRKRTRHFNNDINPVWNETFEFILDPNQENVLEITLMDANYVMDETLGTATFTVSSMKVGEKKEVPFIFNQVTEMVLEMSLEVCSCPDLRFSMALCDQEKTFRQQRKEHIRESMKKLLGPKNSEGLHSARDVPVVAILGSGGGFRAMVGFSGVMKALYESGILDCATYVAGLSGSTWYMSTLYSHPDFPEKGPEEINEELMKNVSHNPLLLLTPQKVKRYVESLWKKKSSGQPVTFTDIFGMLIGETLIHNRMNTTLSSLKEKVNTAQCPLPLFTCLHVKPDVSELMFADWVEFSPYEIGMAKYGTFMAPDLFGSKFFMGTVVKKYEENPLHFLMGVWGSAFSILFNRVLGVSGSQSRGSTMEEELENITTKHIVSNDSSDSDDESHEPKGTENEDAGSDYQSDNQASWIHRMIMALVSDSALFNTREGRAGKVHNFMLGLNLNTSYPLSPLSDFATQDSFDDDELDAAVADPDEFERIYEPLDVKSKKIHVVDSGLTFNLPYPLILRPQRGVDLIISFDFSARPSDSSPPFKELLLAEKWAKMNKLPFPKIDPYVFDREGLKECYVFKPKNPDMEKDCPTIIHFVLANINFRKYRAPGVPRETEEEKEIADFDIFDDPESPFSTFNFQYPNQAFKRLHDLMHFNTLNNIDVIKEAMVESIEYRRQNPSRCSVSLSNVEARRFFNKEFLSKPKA
Kind of test: Inhibition of human recombinant cPLA2 assessed as reduction in 16:0 LPC formation after 30 mins by HPLC-MS analysis. In a few lines:
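Human recombinant group IVA cPLA2 in mixed micelles with 97 µM PAPC plus 3 µM PI(4,5)P2 (100 µM total phospholipid) and 400 µM C12E8. Buffer was 100 mM HEPES pH 7.5, 90 µM CaCl2 and 2 mM DTT; incubation 30 min at 40 °C. 16:0 LPC was read by HILIC-MRM (positive ion) and free AA by C18 LC-MS (negative ion).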

The target of test [2] is 85/88 kDa calcium-independent phospholipase A2 (Homo sapiens) (UniProt O60733). Nature of the test: Inhibition of human recombinant calcium-independent PLA2 using PAPS as substrate assessed as reduction in 16:0 LPS formation after 30 mins in presence of equal molar mixture of PAPA/PAPC/PAPE/PAPG/PAPS/PLPC by HPLC-MS analysis.
Test [3] addresses T2, 85/88 kDa calcium-independent phospholipase A2 (Homo sapiens) (UniProt O60733).
T2 sequence (whole entry): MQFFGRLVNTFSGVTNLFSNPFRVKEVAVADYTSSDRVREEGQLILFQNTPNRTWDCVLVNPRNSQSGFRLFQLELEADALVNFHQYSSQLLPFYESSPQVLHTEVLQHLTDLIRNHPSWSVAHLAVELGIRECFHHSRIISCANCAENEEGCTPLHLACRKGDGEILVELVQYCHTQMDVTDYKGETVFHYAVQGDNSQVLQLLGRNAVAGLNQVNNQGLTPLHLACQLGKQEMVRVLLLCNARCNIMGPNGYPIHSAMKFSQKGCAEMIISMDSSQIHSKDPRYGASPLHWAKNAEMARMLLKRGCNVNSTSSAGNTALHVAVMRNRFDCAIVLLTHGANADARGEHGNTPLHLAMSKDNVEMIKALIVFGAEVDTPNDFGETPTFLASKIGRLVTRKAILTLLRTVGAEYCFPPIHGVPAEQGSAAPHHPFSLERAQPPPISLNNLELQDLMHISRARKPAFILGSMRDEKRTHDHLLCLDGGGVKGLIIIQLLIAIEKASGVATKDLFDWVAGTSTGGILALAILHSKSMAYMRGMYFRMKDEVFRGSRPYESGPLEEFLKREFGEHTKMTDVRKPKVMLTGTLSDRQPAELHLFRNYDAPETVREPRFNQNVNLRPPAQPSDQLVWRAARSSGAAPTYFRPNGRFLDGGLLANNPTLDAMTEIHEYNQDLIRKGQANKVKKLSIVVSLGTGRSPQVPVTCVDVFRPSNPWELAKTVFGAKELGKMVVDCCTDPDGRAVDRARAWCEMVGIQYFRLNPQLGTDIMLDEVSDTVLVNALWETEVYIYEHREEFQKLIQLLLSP
Kind of test: (§1) Inhibition of human recombinant calcium-independent PLA2 using PAPA as substrate assessed as reduction in […] after 30 mins by HPLC-MS analysis.

In test [4] the target is Cytosolic phospholipase A2 (Homo sapiens) (UniProt P47712). Kind of test: Inhibition of human recombinant cytosolic PLA2 using PAPA as substrate assessed as reduction in free FA formation after 30 mins in presence of equal molar mixture of PAPA/PAPC/PAPE/PAPG/PAPS/PLPC by HPLC-MS analysis.
In test [5] the target is T2, 85/88 kDa calcium-independent phospholipase A2 (Homo sapiens). Nature of the test: (§2) Inhibition of human recombinant calcium-independent PLA2 using PAPE as substrate assessed as assessed as reduction in free AA formation after 30 mins in presence of equal molar mixture of PAPA/PAPC/PAPE/PAPG/PAPS/PLPC by HPLC-MS analysis. An outline of the steps:
(§3)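 The iPLA2 substrate was an equimolar mixture of PAPA, PAPC, PAPE, PAPG and PAPS (100 µM total) with 400 µM C12E8. Buffer was 100 mM HEPES pH 7.5, 2 mM ATP and 4 mM DTT; 30 min at 40 °C. Each 16:0 lysophospholipid was quantified in positive ion mode; free AA, common to all five substrates, in negative ion mode.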

Test [6] has as its target T3, Secretory phospholipase A2 (Homo sapiens) (UniProt Q5R387+Q9NZK7+P14555+Q9BZM2+Q9UNK4+P39877+O15496+P04054+Q9NZ20+Q9BZM1+Q9BX93).
The target of test [7] is T3, Secretory phospholipase A2 (Homo sapiens). The source holds these as a separate data set.
Test [8] has as its target T2, 85/88 kDa calcium-independent phospholipase A2 (Homo sapiens). Nature of the test: (§4) Inhibition of human recombinant calcium-independent PLA2 using PAPG as substrate assessed as reduction in 16:0 […] formation after 30 mins in presence of equal molar mixture of PAPA/PAPC/PAPE/PAPG/PAPS/PLPC by HPLC-MS analysis.
In test [9] the target is T3, Secretory phospholipase A2 (Homo sapiens). This is another data set of the same source.
The target in test [10] is T4, 85/88 kDa calcium-independent phospholipase A2 (Homo sapiens, UniProt O60733).
T4 sequence (O60733 whole entry): T2 sequence (whole entry)
Nature of the test: (§5) Inhibition of human recombinant iPLA2 assessed as reduction in free FA formation after 30 mins by HPLC-MS analysis. In a few lines: (§6)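 Human recombinant group VIA iPLA2 acted on 100 µM single phospholipid (PAPC or PLPC) in 400 µM C12E8 mixed micelles. Buffer was 100 mM HEPES pH 7.5, 2 mM ATP and 4 mM DTT; incubation 30 min at 40 °C. 16:0 LPC was read by HILIC-MRM in positive ion mode; free AA or LA by C18 LC-MS in negative ion mode.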

For test [11], the target named is T2, 85/88 kDa calcium-independent phospholipase A2 (Homo sapiens). The test is described as §5. An outline of the steps:
as §6

Test [12] shares this target. Kind of test: Inhibition of human recombinant calcium-independent PLA2 using PAPA as substrate assessed as reduction in 16:0 LPA formation after 30 mins in presence of equal molar mixture of PAPA/PAPC/PAPE/PAPG/PAPS/PLPC by HPLC-MS analysis. In a few lines: as §3
Test [13] addresses T4, 85/88 kDa calcium-independent phospholipase A2. Nature of the test: Inhibition of human recombinant calcium-independent PLA2 using PAPC as substrate assessed as reduction in free AA formation after 30 mins by HPLC-MS analysis. An outline of the steps:
as §6

For test [14] the target is unchanged. Nature of the test: (§7) Inhibition of human recombinant iPLA2 assessed as reduction in 16:0 LPC formation after 30 mins by HPLC-MS analysis. An outline of the steps:
as §6

Test [15] concerns the target T2, 85/88 kDa calcium-independent phospholipase A2 (Homo sapiens). Described as §7. In a few lines:
as §6

Test [16] addresses T4, 85/88 kDa calcium-independent phospholipase A2. Described as §2. In a few lines: as §3
The target is the same in test [17]. Nature of the test: (§8) Inhibition of human recombinant calcium-independent PLA2 using PAPC as substrate assessed as reduction in free [14C]-AA formation after 30 mins by scintillation counting. In a few lines: (§9)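 Radioactive format: iPLA2 hydrolysed PAPC/C12E8 mixed micelles traced with 1-palmitoyl-2-(1-[14C]arachidonoyl) PC. Released [14C]-AA was measured by scintillation counting. Percent inhibition was plotted against log mole fraction or log concentration to derive X1(50) and IC50.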

The target in test [18] is T2, 85/88 kDa calcium-independent phospholipase A2 (Homo sapiens). Described as §8. An outline of the steps: as §9
The target of test [19] is T4, 85/88 kDa calcium-independent phospholipase A2. Nature of the test: Inhibition of human recombinant calcium-independent PLA2 using PAPS as substrate assessed as reduction in […] after 30 mins in presence of equal molar mixture of PAPA/PAPC/PAPE/PAPG/PAPS/PLPC by HPLC-MS analysis.
Test [20] shares this target. Kind of test: (§10) Inhibition of human recombinant calcium-independent PLA2 using PAPC as substrate assessed as reduction in 16:0 LPC formation after 30 mins by HPLC-MS analysis. In a few lines: as §6
Test [21] deals with T2, 85/88 kDa calcium-independent phospholipase A2 (Homo sapiens). The test is described as §10. An outline of the steps: as §6
In test [22] the target is T4, 85/88 kDa calcium-independent phospholipase A2. The description is as §4.
Test [23] deals with T2, 85/88 kDa calcium-independent phospholipase A2 (Homo sapiens). Nature of the test: Inhibition of human recombinant calcium-independent PLA2 using PAPE as substrate assessed as reduction in 16:0 LPE formation after 30 mins in presence of equal molar mixture of PAPA/PAPC/PAPE/PAPG/PAPS/PLPC by HPLC-MS analysis. An outline of the steps:
as §3

In test [24] the target is T4, 85/88 kDa calcium-independent phospholipase A2. The description is as §1.
Test [25] shares this target. Nature of the test: Inhibition of human recombinant calcium-independent PLA2 using PLPC as substrate assessed as reduction in 16:0 LPC formation after 30 mins by HPLC-MS analysis. An outline of the steps: as §6
The target is the same in test [26]. Nature of the test: Inhibition of human recombinant calcium-independent PLA2 using PAPE as substrate assessed as reduction in […] after 30 mins in presence of equal molar mixture of PAPA/PAPC/PAPE/PAPG/PAPS/PLPC by HPLC-MS analysis.
Test [27] shares this target. Kind of test: Inhibition of human recombinant calcium-independent PLA2 using PLPC as substrate assessed as reduction in free LA formation after 30 mins by HPLC-MS analysis.

Take `O=C1NC(=O)C(=Cc2ccc(C(=O)NC[C@@H]3C[C@@H](SC(c4ccccc4)(c4ccccc4)c4ccccc4)CN3C(=O)c3ccccc3C(=O)c3ccc(F)cc3F)cc2)S1`: the XI50 (mole fraction) in test [1] worked out at 0.0023. Also, the XI50 in test [2] was found to be 2 nM; in test [3] it was 0.13 nM; in test [4] it was 1.8 nM.

For `CCc1c(C(=O)C(N)=O)c2c(OCC(=O)O)cccc2n1Cc1ccccc1`, the XI50 (mole fraction) in test [5] was 0.0008; in test [8], 0.0031 to 0.026. Besides, the figures for the XI50 in [6], in test [7] and in test [9] were 0.17 nM, 0.9 nM and 0.19 nM, respectively.

In the case of `CCCCCCCCSCC(=O)C(F)(F)F`, the concentration for half-maximal inhibition (IC50) in test [10] was 48 nM; in [13], 49 nM; in test [14], 55 nM; in test [16] it was 50 nM; in test [17], 48 nM; in test [19], 46 nM. Moreover, the half-maximal inhibitory concentration (IC50) in test [20] worked out at 54 nM; in [22], 48 nM; in test [24], 160 nM; in test [25], 83 nM; in test [26], 63 nM; in test [27] it was 67 nM. Further, the XI50 (mole fraction) in test [11] stood at 7e-05; in test [12] it was 0.0002; in [15], 8e-05; in test [5] it was 7e-05; in [18], 9e-05; in test [21], 8e-05. Further, the XI50 (mole fraction) in [8] turned out to be 6e-05; in [23], 9e-05. Also, in test [2], the XI50 turned out to be 0.05 nM.
